Data set [1] deals with T1, Botulinum neurotoxin type A (Clostridium botulinum, UniProt P0DPI0). The data set is described as follows: Inhibition of Clostridium botulinum BoNT/A Hall A hyper protease light chain (1-425aa) using SNAPtide as substrate by FRET assay. An outline of the steps:
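Recombinant BoNT/A light chain (residues 1-425) cleaving the FRET peptide SNAPtide at 5 μM, with 0.01 % Triton X-100. Inhibitor concentration varied; IC50 taken from fluorescence signal.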

Data set [2] addresses T1, Botulinum neurotoxin type A. Nature of the data set: Competitive inhibition of Clostridium botulinum BoNT/A Hall A hyper protease light chain (1-425aa) using SNAP-66mer (141-206aa) as substrate by FRET assay.
The target in data set [3] is Botulinum neurotoxin type A (Clostridium botulinum) (UniProt P0DPI0). Nature of the data set: Inhibition of Clostridium botulinum BoNT/A protease light chain in stem cell-derived neurons (unknown origin) assessed as inhibition of SNAP-25 cleavage at 0.5 to 50 uM after 22 hrs by Western blot analysis. A general note: Immunoblotting shows a protein as a band on a membrane.

A short description of data set [4]: Cytotoxicity against stem cell-derived neurons (unknown origin) at 20 uM after 22 hrs. An outline of the steps: (§1)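 Primary rat spinal cord cells or stem cell-derived neurons exposed to compound. Cytotoxicity judged from low overall protein signal on Western blot.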
A short description of data set [5]: Cytotoxicity against stem cell-derived neurons (unknown origin) at 500 uM after 22 hrs. An outline of the steps:
as §1

A short description of data set [6]: Cytotoxicity against rat spinal cord cells at 500 uM after 22 hrs. Format: cell-based. Summed up: as §1
A short description of data set [7]: Cytotoxicity against rat spinal cord cells at 20 uM after 22 hrs. Format: cell-based. Summed up:
as §1

In data set [8] the target is Botulinum neurotoxin type A (Clostridium botulinum) (UniProt P0DPI0). The data set is described as follows: Inhibition of Clostridium botulinum BoNT/A protease light chain in rat spinal cord cells assessed as inhibition of SNAP-25 cleavage at 0.5 to 50 uM after 22 hrs by Western blot analysis. Format: cell-based.
Data set [9] in a line: Cytotoxicity against rat spinal cord cells at 50 uM after 22 hrs. In kind it is cell-based. An outline of the steps: as §1

The source made the active and inactive calls. No cut-off for these calls is given here.

T1 sequence (P0DPI0 2-448 limits assumed): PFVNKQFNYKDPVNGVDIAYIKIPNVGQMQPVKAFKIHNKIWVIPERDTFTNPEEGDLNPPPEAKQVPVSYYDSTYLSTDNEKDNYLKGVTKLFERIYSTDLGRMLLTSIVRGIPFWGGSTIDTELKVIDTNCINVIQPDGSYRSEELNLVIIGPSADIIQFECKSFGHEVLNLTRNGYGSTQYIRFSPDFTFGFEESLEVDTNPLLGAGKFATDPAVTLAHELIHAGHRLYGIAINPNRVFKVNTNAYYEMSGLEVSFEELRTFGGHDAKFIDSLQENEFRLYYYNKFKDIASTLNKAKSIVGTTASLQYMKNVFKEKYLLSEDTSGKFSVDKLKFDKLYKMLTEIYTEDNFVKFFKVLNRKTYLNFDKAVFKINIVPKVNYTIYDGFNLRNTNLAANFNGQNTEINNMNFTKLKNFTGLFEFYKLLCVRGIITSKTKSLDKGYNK
Sequence of Botulinum neurotoxin type A (Clostridium botulinum) (P0DPI0 2-448 limits assumed): as above

Turning to `O=C(CC12CC3CC(CC(C3)C1)C2)NO`, the IC50 in data set [1] worked out at 1000 nM. The molecule also showed a Ki in data set [2] of 460 nM.

`O=C(CC12CC3CC(C1)CC(c1ccc4c(c1)CCCC4)(C3)C2)NO`: 1000 nM corresponded to half-maximal inhibition in [1] (IC50).

`O=C(CC12CC3CC(C1)CC(C(=O)O)(C3)C2)NO` registered an IC50 in data set [1] of more than 500000 nM.

On to `O=C(CC12CC3CC(CC(O)(C3)C1)C2)NO`, for which the IC50 in [1] amounted to 23000 nM.

In turn, `O=C(CC12CC3CC(C1)CC(c1ccc(Cl)cc1)(C3)C2)NO` registered a concentration for half-maximal inhibition (IC50) in data set [1] of 30 nM. Moreover, the affinity in data set [2] corresponds to a Ki of 27 nM.

In the case of `O=C(CC12CC3CC(C1)CC(c1ccc(-c4ccccc4)cc1)(C3)C2)NO`, the midpoint of inhibition in data set [1], the IC50, lay at 200 nM.

In [1], `CC(=O)OC12CC3CC(CC(CC(=O)NO)(C3)C1)C2` gave an IC50 of 24000 nM.

In data set [1], `O=C(CC12CC3CC(C1)CC(c1ccc4ccccc4c1)(C3)C2)NO` displayed an IC50 of 300 nM.

In data set [1], `O=C(CC12CC3CC(CC(Cl)(C3)C1)C2)NO` had an IC50 of 1400 nM.

Consider `O=C(CC12CC3CC(CC(CO)(C3)C1)C2)NO`, for which half-maximal inhibition in data set [1] (IC50) required 3400 nM.

Consider `Cc1ccc(C23CC4CC(CC(CC(=O)NO)(C4)C2)C3)cc1`, for which the IC50 in [1] turned out to be 250 nM.

`COc1ccc(C23CC4CC(CC(CC(=O)NO)(C4)C2)C3)cc1`: the outcome in data set [3] and in [8] was inactive. Moreover, the Activity result was “Toxic” in [4], “Non-toxic” in [5], “Toxic” in data set [6] and “Toxic” in [7]. In data set [1], the 50% inhibitory concentration (IC50) was 250 nM. This molecule registered a Ki in data set [2] of 130 nM.

`O=C(C[C@@H](CCO)c1ccc(Cl)cc1Cl)NO` displayed an inhibition constant (Ki) in [2] of 160 nM.

For the molecule `O=C(CC12CC3CC(C1)CC(c1ccc(Br)cc1)(C3)C2)NO`, the outcome in data set [3] and in [8] was inactive. The Activity result in [4] is given as “Toxic”; in data set [5], “Non-toxic”; in data set [9] it was “Toxic”; in [6], “Toxic”; in data set [7] it was “Toxic”. In addition, the IC50 in data set [1] came out at 40 nM. Besides, affinity in data set [2] was put at a Ki of 27 nM.

In [1], `O=C(CC12CC3CC(CC(Br)(C3)C1)C2)NO` had an IC50 of 1400 nM.

The molecule `NCCCCCCCNC(=O)c1cc(CCC(=O)NO)c(CCC(O)(c2ccccc2)c2ccccc2)n1Cc1ccccc1` came in with a Ki in [2] of 760 nM.

On to `O=C(CC12CC3CC(C1)CC(c1ccc([N+](=O)[O-])cc1)(C3)C2)NO`, for which the result in data set [3] and in [8] was inactive. In addition, the Activity entry in [4] is “Toxic”; in data set [5] it was “Non-toxic”; in data set [6], “Toxic”; in data set [7], “Toxic”. Also, the half-maximal inhibitory concentration (IC50) in [1] was 500 nM.

In turn, `O=C(CC12CC3CC(C1)CC(c1ccc([N+](=O)[O-])cc1[N+](=O)[O-])(C3)C2)NO` registered a concentration for half-maximal inhibition (IC50) in data set [1] of 400 nM.

Consider `O=C(CC12CC3CC(C1)CC(c1ccccc1)(C3)C2)NO`, for which inhibition in data set [1] was half-maximal at 500 nM (IC50). The inhibitory constant (Ki) in data set [2] is 750 nM.

For `O=C(CC12CC3CC(CC(F)(C3)C1)C2)NO`, the IC50 in data set [1] was found to be 3100 nM.

Molecule `COC12CC3CC(CC(CC(=O)NO)(C3)C1)C2` yielded an IC50 in data set [1] of 5700 nM.

What is called IC50 is the concentration at which inhibition is half-maximal. For orientation: Ki means a dissociation constant, usually derived from enzyme kinetics or from competition with a known ligand. The low end stands for tighter binding, the high end for weaker binding.

For the origin of these results see ChEMBL document CHEMBL2331385, “Evaluation of adamantane hydroxamates as botulinum neurotoxin inhibitors: synthesis, crystallography, modeling, kinetic and cellular based studies” (Bioorg Med Chem, 2013).
